The record followed here is ChEMBL document CHEMBL3244241, “Synthesis of cephalotaxine esters and correlation of their structures with antitumor activity” (J Med Chem, 1977).

The source made the active and inactive calls. No cut-off for these calls is given here.

Series [1] concerns Mus musculus. As to the kind of experiment: Toxicity in DBA/2 mouse allografted with mouse P388 cells at 480 mg/kg/day, ip for 9 days. It counts as organism-based. Also noted: route intraperitoneal. Particulars: in vivo, 216 h. An outline of the steps: (§1)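 DBA/2 mice bearing P388 lymphocytic leukemia received one intraperitoneal injection per day for 9 days, given in the vehicle named for each test (water/alcohol-based, saline or saline + Tween 80). Toxicity was noted during dosing alongside survival scoring (T/C, treated versus control mean survival time).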

Series [2] concerns Mus musculus. As to the kind of experiment: Toxicity in DBA/2 mouse allografted with mouse P388 cells assessed as change in body weight at 365 mg/kg/day, ip for 9 days compound administered through water+alcohol vehicle. Type of series: organism-based. Also on record: route intraperitoneal. Particulars: in vivo, 216 h. An outline of the steps:
as §1

The test system of series [3] is Mus musculus. As to the kind of experiment: Toxicity in DBA/2 mouse allografted with mouse P388 cells assessed as change in body weight at 240 mg/kg/day, ip for 9 days compound administered through water+alcohol vehicle. Also on record: route intraperitoneal. It counts as organism-based. The following applies: in vivo, 216 h. An outline of the steps:
as §1

Series [4] concerns Mus musculus. As to the kind of experiment: Toxicity in DBA/2 mouse allografted with mouse P388 cells assessed as change in body weight at 160 mg/kg/day, ip for 9 days compound administered through water+alcohol vehicle. Type of series: organism-based. Also noted: route intraperitoneal. Particulars: in vivo, 216 h. Put shortly:
as §1

The test system of series [5] is Mus musculus. As to the kind of experiment: Toxicity in DBA/2 mouse allografted with mouse P388 cells assessed as change in body weight at 80 mg/kg/day, ip for 9 days compound administered through water+alcohol vehicle. Type of series: organism-based. Also noted: route intraperitoneal. The following applies: in vivo, 216 h. An outline of the steps:
as §1

Series [6] deals with Mus musculus. As to the kind of experiment: Toxicity in DBA/2 mouse allografted with mouse P388 cells assessed as change in body weight at 40 mg/kg/day, ip for 9 days compound administered through water+alcohol vehicle. It counts as organism-based. The following applies: in vivo, 216 h. Also noted: route intraperitoneal. Put shortly: as §1
The subject of series [7] is Mus musculus. As to the kind of experiment: Toxicity in DBA/2 mouse allografted with mouse P388 cells at 400 mg/kg/day, ip for 9 days. Type of series: organism-based. Particulars: in vivo, 216 h. Also noted: route intraperitoneal. An outline of the steps:
as §1

The subject of series [8] is P388. As to the kind of experiment: Antitumor activity against mouse P388 cells allografted in DBA/2 mouse assessed as host survival at 365 mg/kg/day, ip for 9 days compound administered through water+alcohol vehicle relative to control. It counts as functional. The following applies: route intraperitoneal. An outline of the steps:
(§2)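 P388 lymphocytic leukemia in DBA/2 mice. Dosing was one intraperitoneal injection per day for 9 days in the vehicle stated. […] Duplicate tests were run for some doses.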

Series [9] has as its system P388. As to the kind of experiment: Antitumor activity against mouse P388 cells allografted in DBA/2 mouse assessed as host survival at 240 mg/kg/day, ip for 9 days compound administered through water+alcohol vehicle relative to control. Type of series: functional. The following applies: route intraperitoneal. An outline of the steps: as §2
The test system of series [10] is P388. As to the kind of experiment: Antitumor activity against mouse P388 cells allografted in DBA/2 mouse assessed as host survival at 160 mg/kg/day, ip for 9 days compound administered through water+alcohol vehicle relative to control. Type of series: functional. Particulars: route intraperitoneal. An outline of the steps:
as §2

The test system of series [11] is P388. As to the kind of experiment: Antitumor activity against mouse P388 cells allografted in DBA/2 mouse assessed as host survival at 80 mg/kg/day, ip for 9 days compound administered through water+alcohol vehicle relative to control. Particulars: route intraperitoneal. Type of series: functional. Put shortly: as §2
Series [12] deals with P388. As to the kind of experiment: Antitumor activity against mouse P388 cells allografted in DBA/2 mouse assessed as host survival at 40 mg/kg/day, ip for 9 days compound administered through water+alcohol vehicle relative to control. It counts as functional. The following applies: route intraperitoneal. Put shortly: as §2
In series [13] the test system is P388. As to the kind of experiment: Antitumor activity against mouse P388 cells allografted in ip dosed DBA/2 mouse administered for 9 days. It counts as functional, organism-based. Put shortly: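 P388 lymphocytic leukemia in DBA/2 mice; one intraperitoneal injection per day for 9 days. […] Injection vehicles were water + alcohol, saline + Tween 80, or aqueous 0.5% citric acid. Some tests were duplicated, and 30-day cures were recorded.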

The test system of series [14] is Mus musculus. As to the kind of experiment: Toxicity in DBA/2 mouse allografted with mouse P388 cells at >80 mg/kg/day, ip for 9 days. It counts as organism-based. Particulars: in vivo, 216 h. An outline of the steps:
as §1

The subject of series [15] is Mus musculus. As to the kind of experiment: Toxicity in DBA/2 mouse allografted with mouse P388 cells assessed as change in body weight at 320 mg/kg/day, ip for 9 days compound administered through saline vehicle. Also noted: route intraperitoneal. Type of series: organism-based. The following applies: in vivo, 216 h. Put shortly:
as §1

Series [16] concerns Mus musculus. As to the kind of experiment: Toxicity in DBA/2 mouse allografted with mouse P388 cells assessed as change in body weight at 160 mg/kg/day, ip for 9 days compound administered through saline vehicle. Also on record: route intraperitoneal. The following applies: in vivo, 216 h. Type of series: organism-based. Put shortly: as §1
The test system of series [17] is Mus musculus. As to the kind of experiment: Toxicity in DBA/2 mouse allografted with mouse P388 cells assessed as change in body weight at 80 mg/kg/day, ip for 9 days compound administered through saline vehicle. Type of series: organism-based. Also on record: route intraperitoneal. Particulars: in vivo, 216 h. An outline of the steps:
as §1

Series [18] relates to Mus musculus. As to the kind of experiment: Toxicity in DBA/2 mouse allografted with mouse P388 cells up to 320 mg/kg/day, ip for 9 days. Type of series: organism-based. Also on record: route intraperitoneal. The following applies: in vivo, 216 h. Put shortly:
as §1

Series [19] has as its system P388. As to the kind of experiment: Antitumor activity against mouse P388 cells allografted in DBA/2 mouse assessed as host survival at 320 mg/kg/day, ip for 9 days compound administered through saline vehicle relative to control. Type of series: functional. Particulars: route intraperitoneal. Put shortly:
as §2

Series [20] deals with P388. As to the kind of experiment: Antitumor activity against mouse P388 cells allografted in DBA/2 mouse assessed as host survival at 160 mg/kg/day, ip for 9 days compound administered through saline vehicle relative to control. Type of series: functional. The following applies: route intraperitoneal. Put shortly: as §2
Series [21] has as its system P388. As to the kind of experiment: Antitumor activity against mouse P388 cells allografted in DBA/2 mouse assessed as host survival at 80 mg/kg/day, ip for 9 days compound administered through saline vehicle relative to control. Type of series: functional. The following applies: route intraperitoneal. An outline of the steps: as §2

As for `C=C(CC(=O)OC)C(=O)O[C@@H]1C(OC)=C[C@]23CCCN2CCc2cc4c(cc2[C@H]13)OCO4` (single isomer, unassigned), in the series with Mus musculus [1], the Activity entry is “Toxic”.
By T/C is commonly meant the result in the treated group divided by that in the control group, in per cent. For the molecule `C=C(CC(=O)OC)C(=O)O[C@@H]1C(OC)=C[C@]23CCCN2CCc2cc4c(cc2[C@H]13)OCO4`, the Activity was -3 g in the series with Mus musculus [2]; -1.4 g in the series on Mus musculus [3]; -1.1 g in the series with Mus musculus [4]; -0.1 g in the series on Mus musculus [5]; -1.3 g with Mus musculus [6]; “Toxic” in the series on Mus musculus [7]. Also, the T/C with P388 [8] is 198%; with P388 [9] it was 169%; in the series on P388 [10], 167%; with P388 [11], 173%; in the series on P388 [12], 135%.
On to `COC1=C[C@]23CCCN2CCc2cc4c(cc2[C@@H]3[C@@H]1OC(=O)[C@@H](O)c1ccccc1)OCO4`, for which the outcome in the series with P388 [13] was inactive. Further, the Activity entry with Mus musculus [14] is recorded as “Toxic”.
Take `COC1=C[C@]23CCCN2CCc2cc4c(cc2[C@@H]3[C@@H]1OC(=O)[C@@H](OC(=O)OCC(Cl)(Cl)Cl)c1ccccc1)OCO4`: the Activity in the series on Mus musculus [15] is recorded as -2.3 g; with Mus musculus [16], 1.2 g; in the series on Mus musculus [17] it was -1 g; in the series on Mus musculus [18], “Toxic”. Besides, the T/C in the series with P388 [19] stood at 136%; with P388 [20], 154%; in the series with P388 [21], 138%.
